Activity calls are given as the source filed them. The calls are words filed in the database; no cut-off is given here.
Experiments:
[1] = biological target: Mitogen-activated protein kinase kinase kinase 3 (Homo sapiens) (UniProt Q99759); experiment: Inhibition of full-length recombinant human MEKK3 at 1 uM using myelin basic protein as substrate measured after 120 mins in presence of [gamma33P]ATP by scintillation counting method relative to control
Method in brief: (§1)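 Percent inhibition of kinase activity at a single compound concentration, measured by the outsourced Eurofins KinaseProfiler panel. Values are the mean of two independent experiments.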

NCI-H1299 [2] = experiment: Induction of cell cycle arrest in human H1299 cells assessed as increase in accumulation of cells at G2/M phase at 1 uM after 24 hrs by propidium iodide/RNase staining based flow cytometric analysis (reference value: 19%); assay type: functional
Method in brief: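 A549 and H1299 plated at 5×10^5 cells/mL in 6-well plates, treated after adherence for 24 h. Washed with PBS, fixed overnight in ice-cold 75% ethanol, stained with propidium iodide plus RNase A for 30 min at 37 °C, analysed by flow cytometry for phase distribution. Means ± SD, three independent experiments.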

[3] = biological target: Fibroblast growth factor receptor 2 (Homo sapiens) (UniProt P21802); experiment: Inhibition of recombinant human FGFR2 (456 to 770 residues) at 1 uM using poly(Glu, Tyr) 4:1 as substrate measured after 40 mins in presence of [gamma33P]ATP by scintillation counting method relative to control
Chain of Fibroblast growth factor receptor 2 (Homo sapiens) (P21802 22-821 limits assumed): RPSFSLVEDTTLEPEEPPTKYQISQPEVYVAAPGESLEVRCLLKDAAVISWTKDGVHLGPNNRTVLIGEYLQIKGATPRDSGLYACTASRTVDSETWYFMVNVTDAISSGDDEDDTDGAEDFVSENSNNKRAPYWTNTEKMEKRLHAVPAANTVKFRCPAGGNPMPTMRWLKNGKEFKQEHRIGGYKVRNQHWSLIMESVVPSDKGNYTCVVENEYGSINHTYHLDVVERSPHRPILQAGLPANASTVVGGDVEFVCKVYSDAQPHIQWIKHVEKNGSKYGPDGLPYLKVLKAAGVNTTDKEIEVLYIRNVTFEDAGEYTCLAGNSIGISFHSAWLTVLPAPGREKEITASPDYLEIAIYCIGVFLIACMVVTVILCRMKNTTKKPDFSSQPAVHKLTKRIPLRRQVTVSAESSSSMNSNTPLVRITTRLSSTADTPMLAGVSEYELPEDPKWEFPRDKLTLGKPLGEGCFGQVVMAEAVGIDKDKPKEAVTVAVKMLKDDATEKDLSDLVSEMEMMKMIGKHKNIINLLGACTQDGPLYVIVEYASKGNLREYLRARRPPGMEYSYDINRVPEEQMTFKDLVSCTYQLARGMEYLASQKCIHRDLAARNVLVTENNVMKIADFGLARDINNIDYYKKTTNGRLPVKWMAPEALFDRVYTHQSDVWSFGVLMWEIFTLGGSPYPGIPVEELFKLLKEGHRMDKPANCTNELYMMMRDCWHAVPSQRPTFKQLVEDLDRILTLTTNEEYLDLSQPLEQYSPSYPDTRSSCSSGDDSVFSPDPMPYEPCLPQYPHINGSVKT

[4] = biological target: Dual specificity protein kinase CLK3 (Homo sapiens) (UniProt P49761); experiment: Inhibition of full length recombinant human CLK3 at 1 uM using ERMRPRKRQGSVRRRV as substrate measured after 40 mins in presence of [gamma33P]ATP by scintillation counting method relative to control
NCI-H1299 [5] = experiment: Antiproliferative activity against human H1299 cells assessed as inhibition of cell viability after 72 hrs by CCK-8 assay; assay type: functional, cell-based; conditions: NCI-H1299, 72 h
Method in brief: (§2)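 Cells kept at 37 °C, 5% CO2 in DMEM or RPMI-1640 with 10% FBS and 1% penicillin/streptomycin, then seeded at 3000 cells/well (adherent) or 10,000 cells/well (suspension). Exposed to a range of concentrations for 72 h. CCK-8 added for 1-4 h before reading A450. […] Three independent experiments.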

[6] = biological target: Casein kinase I isoform gamma-1 (Homo sapiens) (UniProt Q9HCP0); experiment: Inhibition of recombinant human CK1gamma1 (25 to 355 residues) at 1 uM using KRRRALS(p)VASLPGL as substrate measured after 40 mins in presence of [gamma33P]ATP by scintillation counting method relative to control
Method in brief: (§3)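 Single-point inhibition at 1 µM was measured in the Eurofins KinaseProfiler panel. Values are the mean of two independent experiments.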

[7] = Intrinsic clearance in Sprague-Dawley rat liver microsomes at 2 uM in presence of NADPH measured up to 1 hr by HPLC analysis; assay type: ADME, Microsome
[8] = biological target: Testis-specific serine/threonine-protein kinase 4 (Homo sapiens) (UniProt Q6SA08); experiment: Inhibition of recombinant full-length human TSSK4 at 1 uM using KKLNRTLSFAEPG as substrate measured after 40 mins in presence of [gamma33P]ATP by scintillation counting method relative to control
Chain of Testis-specific serine/threonine-protein kinase 4 (Homo sapiens) (Q6SA08 whole entry): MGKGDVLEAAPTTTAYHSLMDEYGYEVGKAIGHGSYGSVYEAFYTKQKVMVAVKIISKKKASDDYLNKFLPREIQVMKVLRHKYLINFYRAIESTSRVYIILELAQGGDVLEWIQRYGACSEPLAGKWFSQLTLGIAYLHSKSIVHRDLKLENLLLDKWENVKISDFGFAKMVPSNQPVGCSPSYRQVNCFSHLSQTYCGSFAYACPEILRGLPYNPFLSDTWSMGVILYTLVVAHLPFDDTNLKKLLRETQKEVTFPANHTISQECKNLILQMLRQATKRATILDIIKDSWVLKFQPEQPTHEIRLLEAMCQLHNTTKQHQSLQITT

[9] = biological target: Epidermal growth factor receptor (Homo sapiens) (UniProt P00533); experiment: Inhibition of recombinant human EGFR (696 to end residues) at 1 uM using poly (Glu,Tyr) 4:1 as substrate incubated for 40 mins in presence of [gamma-33P]ATP at Km concentration by radiometric assay relative to control
Homo sapiens = organism: Homo sapiens; experiment: Inhibition of human Ros V2262A mutant (1883 to end residues) at 1 uM using KKKSPGEYVNIEFG as substrate measured after 40 mins in presence of [gamma33P]ATP by scintillation counting method relative to control; method in brief: as §1
NCI-H1299 [10] = experiment: Downregulation of OCT4 in human H1299 cells at 0.25 to 1 uM by Western blot analysis; assay type: functional, cell-based
[11] = biological target: Dual specificity mitogen-activated protein kinase kinase 3 (Homo sapiens) (UniProt P46734); experiment: Inhibition of human MKK3 at 1 uM by radiometric method relative to control; method in brief: as §1
Chain of Dual specificity mitogen-activated protein kinase kinase 3 (Homo sapiens) (P46734 whole entry): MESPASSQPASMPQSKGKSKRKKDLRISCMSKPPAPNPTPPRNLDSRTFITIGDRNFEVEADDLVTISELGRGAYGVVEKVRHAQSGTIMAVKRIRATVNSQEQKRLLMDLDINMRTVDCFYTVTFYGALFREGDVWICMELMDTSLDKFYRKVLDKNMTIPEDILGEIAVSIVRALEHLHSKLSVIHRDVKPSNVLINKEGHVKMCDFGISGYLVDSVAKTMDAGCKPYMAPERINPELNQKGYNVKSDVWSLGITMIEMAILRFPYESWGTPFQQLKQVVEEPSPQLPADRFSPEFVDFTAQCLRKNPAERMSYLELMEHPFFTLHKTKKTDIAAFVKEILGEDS

[12] = biological target: Interleukin-1 receptor-associated kinase 1 (Homo sapiens) (UniProt P51617); conditions: 1 uM
[13] = Intrinsic clearance in Beagle dog liver microsomes at 2 uM in presence of NADPH measured up to 1 hr by HPLC analysis; assay type: ADME, Canis lupus familiaris, Microsome
[14] = system: TGF-beta receptor type-1 (Homo sapiens), P36897 [T204D]; experiment: Inhibition of human TGFBR1 T204D mutant (200 to end residues) at 1 uM using casein as substrate measured after 40 mins in presence of [gamma33P]ATP by scintillation counting method relative to control; method in brief: as §1
MCF7 = experiment: Antiproliferative activity against human MCF7 cells assessed as inhibition of cell viability after 72 hrs by CCK-8 assay; assay type: functional, cell-based; conditions: MCF7, 72 h; method in brief: as §2
A549 [15] = experiment: Induction of apoptosis in human A549 cells after 48 hrs by AnnexinV-FITC staining-based flow cytometric analysis; assay type: functional, cell-based
NCI-H1299 [16] = experiment: Downregulation of KLF4 in human H1299 cells at 0.25 to 1 uM by Western blot analysis; assay type: functional, cell-based
[17] = biological target: Ribosomal protein S6 kinase alpha-3 (Homo sapiens) (UniProt P51812); experiment: Inhibition of recombinant full-length human Rsk3 at 1 uM using KKKNRTLSVA as substrate measured after 40 mins in presence of [gamma33P]ATP by scintillation counting method relative to control; method in brief: as §3
[18] = biological target: [Pyruvate dehydrogenase (acetyl-transferring)] kinase isozyme 4, mitochondrial (Homo sapiens) (UniProt Q16654); experiment: Inhibition of recombinant full-length human PDHK4 at 1 uM using KKKYHGHSMSDPGVSYRT as substrate measured after 40 mins in presence of [gamma33P]ATP by scintillation counting method relative to control
[19] = biological target: Vascular endothelial growth factor receptor 2 (Homo sapiens) (UniProt P35968); experiment: Inhibition of recombinant human KDR (790 to end residues) at 1 uM using MBP as substrate measured after 40 mins in presence of [gamma33P]ATP by scintillation counting method relative to control
Chain of Vascular endothelial growth factor receptor 2 (Homo sapiens) (P35968 whole entry): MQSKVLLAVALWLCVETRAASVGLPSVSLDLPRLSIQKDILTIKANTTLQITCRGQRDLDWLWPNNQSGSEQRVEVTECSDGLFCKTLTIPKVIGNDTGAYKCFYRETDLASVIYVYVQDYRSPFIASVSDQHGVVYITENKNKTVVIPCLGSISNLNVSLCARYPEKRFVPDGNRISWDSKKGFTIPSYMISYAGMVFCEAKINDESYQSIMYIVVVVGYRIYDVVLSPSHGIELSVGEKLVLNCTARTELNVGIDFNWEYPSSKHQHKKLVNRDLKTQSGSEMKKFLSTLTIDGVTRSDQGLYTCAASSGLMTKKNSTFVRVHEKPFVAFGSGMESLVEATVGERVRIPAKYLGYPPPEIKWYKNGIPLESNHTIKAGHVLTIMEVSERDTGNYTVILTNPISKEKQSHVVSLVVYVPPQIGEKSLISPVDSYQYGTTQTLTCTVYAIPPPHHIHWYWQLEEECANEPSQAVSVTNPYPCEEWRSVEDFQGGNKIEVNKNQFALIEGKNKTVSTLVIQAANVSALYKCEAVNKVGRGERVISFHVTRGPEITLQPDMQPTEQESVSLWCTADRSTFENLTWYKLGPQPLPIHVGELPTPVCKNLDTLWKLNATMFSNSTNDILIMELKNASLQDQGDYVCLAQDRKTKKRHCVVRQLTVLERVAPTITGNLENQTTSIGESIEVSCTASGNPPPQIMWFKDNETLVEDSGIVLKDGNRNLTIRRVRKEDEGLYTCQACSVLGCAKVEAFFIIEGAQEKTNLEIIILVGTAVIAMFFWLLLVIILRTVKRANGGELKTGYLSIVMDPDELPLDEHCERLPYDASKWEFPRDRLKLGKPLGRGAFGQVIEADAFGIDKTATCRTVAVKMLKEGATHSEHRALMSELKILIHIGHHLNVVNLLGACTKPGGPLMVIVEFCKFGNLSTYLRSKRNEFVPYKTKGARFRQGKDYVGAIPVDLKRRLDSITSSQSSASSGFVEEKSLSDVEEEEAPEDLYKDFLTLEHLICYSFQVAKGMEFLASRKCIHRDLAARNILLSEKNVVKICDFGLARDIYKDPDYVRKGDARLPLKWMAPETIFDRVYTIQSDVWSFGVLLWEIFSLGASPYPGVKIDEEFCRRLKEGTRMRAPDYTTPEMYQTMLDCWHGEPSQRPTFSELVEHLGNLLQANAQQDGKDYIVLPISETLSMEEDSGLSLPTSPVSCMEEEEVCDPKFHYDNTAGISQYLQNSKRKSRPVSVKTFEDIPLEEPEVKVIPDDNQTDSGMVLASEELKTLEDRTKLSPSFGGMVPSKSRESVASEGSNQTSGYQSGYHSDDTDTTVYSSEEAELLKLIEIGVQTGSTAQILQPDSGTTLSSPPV

[20] = biological target: Calcium/calmodulin-dependent protein kinase type II subunit alpha (Homo sapiens) (UniProt Q9UQM7); experiment: Inhibition of full-length recombinant human CaMK2 alpha at 1 uM using KKLNRTLSFAEPG as substrate measured after 40 mins in presence of [gamma33P]ATP by scintillation counting method relative to control; method in brief: as §1
Chain of Calcium/calmodulin-dependent protein kinase type II subunit alpha (Homo sapiens) (Q9UQM7 whole entry): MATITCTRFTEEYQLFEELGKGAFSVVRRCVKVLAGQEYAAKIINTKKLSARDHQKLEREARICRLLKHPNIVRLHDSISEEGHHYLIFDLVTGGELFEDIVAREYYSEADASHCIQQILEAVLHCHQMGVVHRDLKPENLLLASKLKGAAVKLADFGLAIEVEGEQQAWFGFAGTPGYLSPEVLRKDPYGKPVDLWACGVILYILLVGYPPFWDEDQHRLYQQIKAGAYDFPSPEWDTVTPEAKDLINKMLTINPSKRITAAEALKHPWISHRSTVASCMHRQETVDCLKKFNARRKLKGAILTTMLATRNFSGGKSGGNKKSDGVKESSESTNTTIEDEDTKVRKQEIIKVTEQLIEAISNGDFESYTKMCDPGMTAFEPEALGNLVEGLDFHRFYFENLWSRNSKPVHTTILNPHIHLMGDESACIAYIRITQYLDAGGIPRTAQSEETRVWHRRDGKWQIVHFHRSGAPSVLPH

[21] = system: Hepatocyte growth factor receptor (Homo sapiens), P08581 [Y1230H]; experiment: Inhibition of recombinant human MET A1209G/V1290L/Y1248H mutant (974 to end residues) at 1 uM using KKKGQEEEYVFIE as substrate measured after 40 mins in presence of [gamma33P]ATP by scintillation counting method relative to control
Chain of Hepatocyte growth factor receptor (Homo sapiens), P08581 [Y1230H] (P08581 whole entry Y1230H): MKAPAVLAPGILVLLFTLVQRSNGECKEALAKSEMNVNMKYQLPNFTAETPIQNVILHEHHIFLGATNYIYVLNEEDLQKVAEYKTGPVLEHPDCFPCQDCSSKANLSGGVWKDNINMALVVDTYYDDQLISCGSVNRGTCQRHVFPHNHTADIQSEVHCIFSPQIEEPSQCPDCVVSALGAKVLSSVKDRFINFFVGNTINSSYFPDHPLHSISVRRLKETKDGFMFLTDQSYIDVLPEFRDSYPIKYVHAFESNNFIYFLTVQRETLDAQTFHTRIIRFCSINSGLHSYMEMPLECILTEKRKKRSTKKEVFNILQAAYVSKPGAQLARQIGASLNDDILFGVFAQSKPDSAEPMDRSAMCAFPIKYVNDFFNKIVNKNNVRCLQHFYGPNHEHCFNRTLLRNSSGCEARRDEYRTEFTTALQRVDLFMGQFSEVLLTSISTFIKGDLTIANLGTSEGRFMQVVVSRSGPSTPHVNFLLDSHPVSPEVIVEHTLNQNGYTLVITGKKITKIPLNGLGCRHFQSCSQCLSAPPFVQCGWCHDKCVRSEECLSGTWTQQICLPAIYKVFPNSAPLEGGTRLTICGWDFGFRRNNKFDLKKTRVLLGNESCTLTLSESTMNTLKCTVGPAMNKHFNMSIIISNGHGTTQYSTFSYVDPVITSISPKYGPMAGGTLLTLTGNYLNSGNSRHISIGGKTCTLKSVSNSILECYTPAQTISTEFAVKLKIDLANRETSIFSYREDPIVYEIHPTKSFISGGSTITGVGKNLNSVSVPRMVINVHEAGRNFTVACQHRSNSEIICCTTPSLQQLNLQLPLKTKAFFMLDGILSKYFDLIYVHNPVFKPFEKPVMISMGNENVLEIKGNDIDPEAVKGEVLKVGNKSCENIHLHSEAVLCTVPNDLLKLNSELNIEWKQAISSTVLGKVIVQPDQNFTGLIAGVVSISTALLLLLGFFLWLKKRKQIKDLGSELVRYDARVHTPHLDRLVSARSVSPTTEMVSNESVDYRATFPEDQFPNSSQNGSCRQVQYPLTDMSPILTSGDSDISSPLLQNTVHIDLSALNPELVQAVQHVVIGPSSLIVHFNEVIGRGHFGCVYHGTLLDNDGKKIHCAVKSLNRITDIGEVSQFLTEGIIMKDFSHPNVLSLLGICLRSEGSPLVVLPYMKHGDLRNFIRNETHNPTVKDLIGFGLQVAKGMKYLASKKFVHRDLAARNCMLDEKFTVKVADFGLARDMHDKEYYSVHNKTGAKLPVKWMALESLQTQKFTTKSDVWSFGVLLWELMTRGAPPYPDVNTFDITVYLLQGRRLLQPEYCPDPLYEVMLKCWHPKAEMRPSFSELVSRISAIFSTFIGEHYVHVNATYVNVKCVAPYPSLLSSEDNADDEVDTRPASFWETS

[22] = biological target: Cyclin-dependent kinase 9 (Homo sapiens) (UniProt P50750); conditions: A549, 0.25 to 1 uM
Chain of Cyclin-dependent kinase 9 (Homo sapiens) (P50750 whole entry): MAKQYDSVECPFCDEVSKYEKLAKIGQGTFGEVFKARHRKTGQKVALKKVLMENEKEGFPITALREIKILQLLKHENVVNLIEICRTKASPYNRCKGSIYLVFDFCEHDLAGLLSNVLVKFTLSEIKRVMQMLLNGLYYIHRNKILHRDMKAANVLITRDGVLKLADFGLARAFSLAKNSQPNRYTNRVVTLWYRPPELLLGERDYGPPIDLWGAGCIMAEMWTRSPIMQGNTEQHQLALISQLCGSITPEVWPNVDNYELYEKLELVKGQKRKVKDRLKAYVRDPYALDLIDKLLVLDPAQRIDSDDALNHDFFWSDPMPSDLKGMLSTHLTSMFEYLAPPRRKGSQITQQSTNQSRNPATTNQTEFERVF

A549 [23] = experiment: Induction of apoptosis in human A549 cells assessed as late apoptotic cells at 0.5 uM after 48 hrs by AnnexinV-FITC/PI staining-based flow cytometric analysis (reference value: 7.66%); assay type: functional

## CN(C)C(=O)c1cc2cnc(Nc3ccc(NC(=O)CCCCCCCN=C=S)cc3)nc2n1C1CCCC1
[1]
  inhibition: 66%
NCI-H1299 [2]
  Activity: 34.4%
[3]
  inhibition: 27%
[4]
  inhibition: 37%
NCI-H1299 [5]
  IC50: 203 nM
[6]
  inhibition: 11%
[7]
  CLH: 57 µL/min/mg
[8]
  inhibition: -7%
[9]
  inhibition: 21%
Homo sapiens
  inhibition: 0%
NCI-H1299 [10]
  Activity: Active
[11]
  inhibition: 23%
[12]
  inhibition: 98%
[13]
  CLH: 87 µL/min/mg
[14]
  inhibition: 13%
MCF7
  IC50: 1740 nM
A549 [15]
  Activity: Dose-dependent effect
NCI-H1299 [16]
  Activity: Active
[17]
  inhibition: 12%
[18]
  inhibition: -3%
[19]
  inhibition: 56%
[20]
  inhibition: 61%
[21]
  inhibition: 62%
[22]
  inhibition: Active
A549 [23]
  Activity: 13.8%

Source: ChEMBL document CHEMBL4376814, “Novel cyclin-dependent kinase 9 (CDK9) inhibitor with suppression of cancer stemness activity against non-small-cell lung cancer” (Eur J Med Chem, 2019)
